# Measured values from the RNAGym collection of RNA variant scans (doi:10.1126/science.aae0568).
# Fewer inactive variants are shown than the library holds.
# B1: tRNA (parent)
# chain: GUUCCGUUGGCGUAAUGGUAACGCGUCUCCCUCCUAAGGAGAAGACUGCGGGUUCGAGUCCCGUACGGAACG
# Variants of: B1
# Experiment: yeast fitness relative to wild type (ratio to wild type); higher = fitter; tRNA-Arg(CCU), competitive growth, 37 C, YPD
# How it was run: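 The tRNA-Arg(CCU) gene variants were made by chemical synthesis with a 3% per-site mutation rate at 69 sites and inserted at the native genomic locus of Saccharomyces cerevisiae. After pooling, the strains were competed in YPD at 37°C for 24 hours in six parallel replicates. Gene amplicons from the start population and each end population were read by 100-nucleotide paired-end sequencing, and Darwinian fitness relative to wild type was taken from genotype frequency changes. Genotypes needed ≥ 100 starting reads, and estimates < 0.5 were set to 0.5.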
row,Variant,yeast fitness
1,GUUCCGUUGGCGUAAUGGUAACGCGUCUCCCUCGUAAAGAGAAGACUGCGGGUUCGGGUCCCGUACGGAACG,0.539
2,GUUCCGUUGGCGUAAUGGUAACGCGUCUCCCUCGUAAGGCGAAGACUGCGGGUUCGAGUCCUGUACGGUACG,0.573
3,GUUCCGUUGACGUAAUGGUAACGCGUCUCAGUCCUAAGGAGAAGACUGCGGGUUCGAGUCCCGUACGGGACG,≤ 0.5
4,GUUCCGUUGGCGUAAUGAUAUCGCGUCUCCCUCCUAAGGAGAAGACUGCGGGUUCGAGUCCCGUACGAAACG,≤ 0.5
5,GUUCCGUUGGCGUAAUGGUACCGCGUCACCCCCCUAAGGAGAAGACUGCGGGUUCGAGUCCCGUACGAAACG,≤ 0.5
6,GUUCCGUUCGCGUAAUGGUAACGCGUAUUCCUCCUACGGAGAAGACUGCGGGUUCGAGUCCCGUACGGAACG,0.637
7,GUUCCGUUGGCGUUAUGGUAACGCGUCUCCCUCCUAAGGAGAUGGCUGCGGGUUCGAGUCCCGUACGAAACG,≤ 0.5
8,GUUCAGUUGGCGUAAUGGUAACGCGUCUCCCUCCUAAGGAGAAGACUGCGGGUUCGAGUCCCGUACGGGACG,0.908
9,GUUCCGUUGGCGUGAUGGUAACGCGUCUCCCUCCUGAGGAGAAGACUGCGGGUUCGAGUCCCGUACGGAACG,0.8
10,GUUCCGUUGGCGUAAUGGGUACGCGUCUCCCUCCUAAGGAGAAGACUGCGGGUUCGACUCCCGUACGGAACG,0.716
11,GUUCCGUUGGCGCAAUGGUAACGCGUCUCCUUCCUAAGGAGAAGACUGCGGGUUCGGGUUCCGAAAGGCACG,≤ 0.5
12,GUUUCGUGGGCAUAAUGGUAACGCGUCUCCCUCCUAAGGAGAAGACUGCGGGUUCGAGUCCCGUACGGAACG,0.539
13,GUUCCGUUAGCGUAAUGGUAACGCGUCUCCCUCCUUAGAAGAAGACUGCGGGUACGAGUCCCGUACGGAACG,≤ 0.5
14,GUUCCGUUGGCGUAAUGGUAACGCGUGUCCCUCCUAUGGAGAAGACUGGGGGUUCGAGUCCCGCACGGCACG,≤ 0.5
15,GUCCCGUUGGCGUAAUGGUAAGGCGUCUACCUCCUAAGGAGCAGACUGCGGGUUCGAGUCCCGUACGGAACG,≤ 0.5
16,GUUCCGUUGGCGUAAUGGUACCGCGUCUCCCUCCUAAGGAGAAGACUGCAGGUUCGAGUCCCGUACGGAACG,0.672
17,GUUCCGUUAGCGUACUGGUAACGCGUCUCCCUCCUAAGGAGAUGACUGCGGGUUCGAGUCCCGUACGGAACG,≤ 0.5
18,GUCCCGUUGGGGUAAUGGUAACGCGUCUCCCUCCUAAGGAGAAGACUGCGGGUUCGAGUCCCGUACGGAACG,0.608
19,GUUCCGUUGGCGUAAUGGUGACGCGUCACCUUCCUAAGGAGAAGACUGCGGGUACGAGUCCCGUACGGAACG,0.613

row,Variant,yeast fitness
1,GUUCCGUUGGCGUAAUGGUAACGCGUCUCCCCCCUCAGGAGAAGACUGCGGCUUCGAGUCCCGUAUGGAACG,≤ 0.5
2,GUUCCGUUGGCGUAAUGGUAACGCGUCUCGCUCCUAAGGAGAAGACUGCGGCUUCGAGUCCCGUACGGAACG,0.512
3,GUUCCGUUGGCGUAAUGGUAACGCGUCUCCCUCCUAAGGAGAUGACUGGGGGUUCGAGUCCCAUACGGCACG,≤ 0.5
4,GUUCCGUUGGCGUAAUGGUAACGUGUCUCCCUCCUAAGGAGAAGACUGCGGGUUCCGGUCCCGUACGGAACG,≤ 0.5
5,GUUCCGUUGGCGUAAUGGUAACGCGUCUCCCUCCUAAGGAGAAGACUGAGGGUUCGGGUCCCGUACGGAACG,0.835
6,GUUCCGUUCGCGUAAUGGUAACGCGUCUCCCUCCUCAGGAGAAGACUGCGGGUUUGAGUCCCGUACGGAACG,≤ 0.5
7,GUUCCGAUGGCGUAAUGGUAGCGCGUCUCGCUCCUAAGGAGAAGACUGCGGGUUCGAGUCCCGUACGGAACG,≤ 0.5
8,GUUCCGUUGGCGAAAUGGUAACCGGUCUCCCUCCUAAGGAGAAGACUGCGGGUUCGAGUCCCGUACGGAGCG,≤ 0.5
9,GUUCCGUUGGCGGAAUGGUAACGCGUCUCCCUCCUGAGGAGAAGACUGCGGGUUCGAGUCCCGUACGGAACG,0.913
10,GUUCCGUUGGCGUAAUGGUAACGGGUCUCCCUCCUAAGGUGAUGACUGGCGGUUCGAGUCUCGUAUGGAACG,≤ 0.5
11,GUUCCGUUGGUGCAAUGGUAACGCGUCUCCCUCCUAAGGAGAAGACUGCGGGUUCGAGUCCCGUACGGCACG,0.737
12,GUUCCGUUGGCCUAAUGGUAAGGCGUCUCCCUCCUAAGGAGAAGACUGCGGGUUCGAGUCCCGUACGGAACG,1.03
13,GUUCCGCUGGCGUAAUGGUAACGCGUCUCCCUCCUAAGGAGAAAAUUGCGGGUUCGAGUCCCGUACGGCACG,0.698
14,GUUCCGUUGCCCUAAUGGUAACGCGUCUCCCUCCUAAGGAGAAGAGUGCGGGUUUGAGUCCCGUACCGAACG,≤ 0.5
15,GUUCCGUUGGCGUAAUCGUAACGCGUCUCCCUCGUACGGAGAAGACUGCGGGUUCGAGUCCAGUACGGAACG,0.561
16,GUUCCGUUGGCGUAAUGGACACGCGUCUCCGUCCUAAGGAGAAGACUGCGGGUUCGAGUCCCGUACGGAACG,≤ 0.5
17,GUUCCGUUGGCGUAAUGGUAACGCGUCUCCGUCCUAAGGAGAAGACUGCGGGUCCGAGUCCCGUACGGAACG,0.798
18,GUUCCAUUGGCGUAAUGGUAACGUGUCUCCCUCCUAAGGAGAAGCCUGCGGGUUCGAGUCGCGUACGGAACG,≤ 0.5
19,GCUCCGUUGGCGUAAUGGUUACGCGUCUCCCUCCUAAGGAGAAGACUGCGGGUUCGAGUCCCGUACGGCACG,0.636
